Data: ChEMBL document CHEMBL1127389, “Synthesis and biological activity of 2-hydroxy and 2-alkoxy analogs of 1 alpha,25-dihydroxy-19-norvitamin D3” (1994)
“And” between values parts separate entries of the source, which are not always exact repeats. Identical values can stand only once.

Key:
[1] = species: Rattus norvegicus; experiment: tested in the vitamin D-deficient rat for the ability to support intestinal absorption of calcium with compound concentration 325 (pmol/d/7 days) expressed as Serum/Mucosal ratio; format: functional
Summary of the method: (§1)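 Vitamin D-deficient Holtzman weanling rats were kept 1 week on a 0.47% Ca diet, then on a 0.02% Ca diet. They were given intraperitoneal injections daily for 7 days in 0.1 mL of 95:5 propylene glycol/ethanol, with vehicle controls, and killed 24 h after the last dose. Transport was measured by everted sac of the proximal 10 cm of intestine, as the ratio of sac Ca to final medium Ca (S/M). Groups had at least 6 rats; Student's t-test.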

[2] = species: Rattus norvegicus; experiment: tested in the vitamin D-deficient rat for the ability to support intestinal absorption of calcium with compound concentration 130 (pmol/d/7 days) expressed as Serum/Mucosal ratio; format: functional; summary of the method: as §1
[3] = species: Rattus norvegicus; experiment: Bone calcium-mobilizing activity with concentration 260 (pmol/d/7 days); format: functional, organism-based
Summary of the method: (§2)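 Holtzman weanling rats were fed a vitamin D-deficient diet with 0.47% Ca for 1 week, then a 0.02% Ca diet. They received daily intraperitoneal doses in 0.1 mL of 95:5 propylene glycol/ethanol for 7 days; controls got vehicle. Rats were killed 24 h after the last dose. Serum Ca was measured by automatic calcium titrator; on this diet, the rise in serum Ca is taken as bone Ca mobilization. At least 6 rats/group; Student's t-test.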

[4] = species: Rattus norvegicus; experiment: Tested in the vitamin D-deficient rat for the ability to support intestinal absorption of calcium with compound concentration 260 (pmol/d/7 days) expressed as Serum/Mucosal ratio; format: functional; summary of the method: as §1
[5] = species: Rattus norvegicus; experiment: tested in the vitamin D-deficient rat for the ability to support intestinal absorption of calcium with compound concentration 65 (pmol/d/7 days) expressed as Serum/Mucosal ratio; format: functional; summary of the method: as §1
[6] = species: Rattus norvegicus; experiment: Bone calcium-mobilizing activity with compound concentration 260 (pmol/d/7 days); format: functional, organism-based; summary of the method: as §2
[7] = species: Rattus norvegicus; experiment: Bone calcium-mobilizing activity with compound concentration 325 (pmol/d/7 days); format: functional, organism-based; design: unit not given here; summary of the method: as §2
[8] = species: Rattus norvegicus; experiment: Tested in the vitamin D-deficient rat for the ability to support intestinal absorption of calcium with compound concentration 325 (pmol/d/7 days) expressed as Serum/Mucosal ratio; format: functional
[9] = species: Rattus norvegicus; experiment: Tested in the vitamin D-deficient rat for the ability to support intestinal absorption of calcium with compound concentration 130 (pmol/d/7 days) expressed as Serum/Mucosal ratio; format: functional
[10] = species: Rattus norvegicus; experiment: Tested in the vitamin D-deficient rat for the ability to support intestinal absorption of calcium with compound concentration 65 (pmol/d/7 days) expressed as Serum/Mucosal ratio; format: functional
[11] = species: Rattus norvegicus; experiment: Bone calcium-mobilizing activity with compoundm concentration 130 (pmol/d/7 days); format: functional, organism-based; summary of the method: as §2
[12] = species: Rattus norvegicus; experiment: Bone calcium-mobilizing activity with compound concentration 65 (pmol/d/7 days); format: functional, organism-based; summary of the method: as §2
[13] = species: Rattus norvegicus; experiment: tested in the vitamin D-deficient rat for the ability to support intestinal absorption of calcium with compound concentration 260 (pmol/d/7 days) expressed as Serum/Mucosal ratio; format: functional; summary of the method: as §1
[14] = species: Rattus norvegicus; experiment: Bone calcium-mobilizing activity with compound concentration 130 (pmol/d/7 days); format: functional, organism-based; summary of the method: as §2

Structure (SMILES): C[C@H](CCCC(C)(C)O)[C@H]1CC[C@H]2/C(=C/C=C3C[C@@H](O)C(OCCCO)[C@H](O)C3)CCC[C@]12C (stereo partly specified) [listing 1 of 3 here]
- Ratio [1]: 4.3
- Ratio [2]: 3.5

Structure (SMILES): C[C@H](CCCC(C)(C)O)[C@H]1CC[C@H]2/C(=C\C=C3C[C@@H](O)C(O)[C@H](O)C3)CCC[C@]12C (stereo partly specified) [listing 1 of 3 here]
- Ratio [1]: 5
- Ratio [2]: 5.3

Structure (SMILES): C[C@H](CCCC(C)(C)O)[C@H]1CC[C@H]2/C(=C/C=C3C[C@@H](O)C(OCc4ccccc4)[C@H](O)C3)CCC[C@]12C (stereo partly specified)
- Serum Ca2+ [3]: 4.6
- Ratio [4]: 11.9

Structure (SMILES): C[C@H](CCCC(C)(C)O)[C@H]1CC[C@H]2/C(=C\C=C3C[C@@H](O)C(O)[C@H](O)C3)CCC[C@]12C (stereo partly specified) [listing 2 of 3 here]
- Ratio [1]: 10.8
- Ratio [5]: 5.8

Structure (SMILES): C=C1/C(=C/C=C2/CCCC3(C)C2CCC3[C@H](C)CCCC(C)(C)O)C[C@@H](O)C[C@@H]1O (stereo partly specified)
- Serum Ca2+ [6]: 5.9
- Serum Ca2+ [7]: 6.8 and 7.1
- Ratio [8]: 10.5 and 7.8
- Ratio [4]: 10.5
- Ratio [9]: 8 and 7.1
- Ratio [10]: 8.3

Structure (SMILES): C[C@H](CCCC(C)(C)O)[C@H]1CC[C@H]2/C(=C\C=C3C[C@@H](O)C(O)[C@H](O)C3)CCC[C@]12C (stereo partly specified) [listing 3 of 3 here]
- Serum Ca2+ [11]: 4.1
- Serum Ca2+ [12]: 4.2
- Serum Ca2+ [7]: 4.2 and 4.1

Structure (SMILES): C[C@H](CCCC(C)(C)O)[C@H]1CC[C@H]2/C(=C/C=C3C[C@@H](O)C(OCCCO)[C@H](O)C3)CCC[C@]12C (stereo partly specified) [listing 2 of 3 here]
- Ratio [13]: 5.7

Structure (SMILES): C[C@H](CCCC(C)(C)O)[C@H]1CC[C@H]2/C(=C/C=C3C[C@@H](O)C(OCCCO)[C@H](O)C3)CCC[C@]12C (stereo partly specified) [listing 3 of 3 here]
- Serum Ca2+ [6]: 4.7
- Serum Ca2+ [7]: 5.8
- Serum Ca2+ [14]: 4.9
